Laboratory results taken from ChEMBL document CHEMBL1156019, “Synthesis and small-animal positron emission tomography evaluation of [11C]-elacridar as a radiotracer to assess the distribution of P-glycoprotein at the blood-brain barrier” (J Med Chem, 2009).
Values belong to the compound of their own block, whether it stands above or below them.

Legend:
Brain [1] = experiment: Biodistribution in naive rat brain assessed per gram of tissue at 118 +/- 40 MBq, iv after 130 mins by positron emission tomography; format: ADME, organism-based; settings: in vivo
Procedure, shortened: (§1)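 Naïve rats under 1.5-2% isoflurane with femoral artery and vein catheters; [11C]-tracer 118±40 MBq i.v. bolus over ~30 s; dynamic microPET. Scan 1: unlabeled compound 5 mg/kg i.v. at 60 min, then 90 min more acquisition; scan 2 given 2 h after unlabeled dose. Whole-brain TACs as %ID/g; arterial blood sampled serially and gamma counted. n=3, mean ± SD.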

[2] = Inhibition of P-gp-mediated [3H]daunorubicin transport in Wistar rat hepatocytes by scintillation counting; format: cell-based; settings: hepatocyte
Brain [3] = experiment: Ratio of drug level in naive rat brain at 118 +/- 40 MBq, iv administered 2 hrs after unlabeled elacridar infusion to drug level in naive rat brain at 118 +/- 40 MBq, iv administered before unlabeled elacridar infusion; format: ADME, organism-based; settings: in vivo
Procedure, shortened: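 Naive rats under isoflurane with femoral artery and vein catheters; n=3. Scan 1: [11C]-1 118±40 MBq i.v. bolus over about 30 s, then dynamic PET. At 60 min, unlabeled 1 (5 mg/kg) i.v. over about 20 s, then 90 min more imaging. Scan 2 run 2 h after unlabeled dose. Whole-brain %ID/g at 18 min compared as scan 2/scan 1; two-tailed paired t-test.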

Rattus norvegicus = species: Rattus norvegicus; settings: Sprague-Dawley, 10 M
Brain [4] = experiment: Biodistribution in naive rat brain assessed per gram of tissue at 118 +/- 40 MBq, iv administered 2 hrs after unlabeled elacridar infusion measured after 18 mins by positron emission tomography; format: ADME, organism-based; settings: in vivo, 0.3 h; procedure, shortened: as §1
Caco-2 = experiment: Ratio of permeability from basolateral to apical side over apical to basolateral side in human Caco-2 cells
Brain [5] = experiment: Biodistribution of rat brain at 20 MBq, iv after 30 mins post-injection in presence of cyclosporine A treated before compound infusion relative to basal level; format: ADME, organism-based; settings: in vivo, 0.5 h
Blood [6] = experiment: Biodistribution in Bcrp1 knockout mouse blood assessed per gram of tissue at 42 +/- 6 MBq, iv after 20 mins by gamma counting; settings: in vivo
[7] = Ratio of drug level in wild type mouse brain to naive rat brain; format: ADME, tissue-based; settings: in vivo
Procedure, shortened: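 Whole-brain %ID/g at 18 min after i.v. [11C]-1, from dynamic PET. Wild-type female FVB mice received 42±6 MBq via tail vein. Naive rats (baseline scan, before any unlabeled compound) received 118±40 MBq via femoral vein catheter. Both groups under isoflurane; n=3 each.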

Brain [8] = experiment: Biodistribution in Mdr1a/b knockout mouse brain assessed per gram of tissue, iv after 18 mins; settings: in vivo, 0.3 h
Blood [9] = experiment: Biodistribution in wild type mouse blood assessed per gram of tissue at 42 +/- 6 MBq, iv after 20 mins by gamma counting; settings: in vivo
Blood [10] = experiment: Biodistribution in Mdr1a/b knockout mouse blood assessed per gram of tissue at 42 +/- 6 MBq, iv after 20 mins by gamma counting; settings: in vivo
Brain [11] = experiment: Biodistribution in naive rat brain assessed per gram of tissue at 118 +/- 40 MBq, iv after 0.6 mins by positron emission tomography; format: ADME, organism-based; settings: in vivo, 0.01 h; procedure, shortened: as §1
Brain [12] = experiment: Biodistribution in wild type mouse brain assessed per gram of tissue, iv after 18 mins; settings: in vivo, 0.3 h
Brain [13] = experiment: Ratio of drug level in Mdr1a/b knockout mouse brain to wild type mouse brain; format: ADME, tissue-based; settings: in vivo
Procedure, shortened: (§2)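 Wild-type FVB, Mdr1a/b(-/-) and Bcrp1(-/-) female mice (25-30 g), isoflurane-anesthetized and kept warm. [11C]-1 42±6 MBq i.v. bolus via tail vein, with a 60-min dynamic microPET scan started at injection. Whole-brain %ID/g read from time-activity curves at 18 min; knockout/wild-type ratios taken at 18 min; n=3; two-tailed unpaired t-test.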

Blood [14] = experiment: Biodistribution in naive rat blood assessed per gram of tissue at 118 +/- 40 MBq, iv after 20 mins by gamma counting; format: ADME, organism-based; settings: in vivo; procedure, shortened: as §1
Brain [15] = experiment: Biodistribution in naive rat brain assessed per gram of tissue at 118 +/- 40 MBq, iv after 18 mins by positron emission tomography; format: ADME, organism-based; settings: in vivo, 0.3 h; procedure, shortened: as §1
Brain [16] = experiment: Biodistribution in Bcrp1 knockout mouse brain assessed per gram of tissue, iv after 18 mins; settings: in vivo, 0.3 h
Brain [17] = experiment: Ratio of drug level in Bcrp1 knockout mouse brain to wild type mouse brain; format: ADME, tissue-based; settings: in vivo; procedure, shortened: as §2

- Drug uptake (Brain [1]): 0.28 %ID
- Ki [2]: 35 nM
- Ratio (Brain [3]): 5.4
- inhibition (Rattus norvegicus): 63%
- Drug uptake (Brain [4]): 0.4 %ID
- Ratio (Caco-2): < 2
SMILES: COc1cc2c(cc1OC)CN(CCc1ccc(NC(=O)c3cccc4c(=O)c5cccc(OC)c5[nH]c34)cc1)CC2

- fold change (FC) (Brain [5]): 6
SMILES: [11CH3]OC(=O)c1cnc2n1CCc1ccccc1C2=C1CCN(CCc2ccc(OCc3ccc4ccccc4n3)cc2)CC1

- Drug uptake (Blood [6]): 0.89 %ID
- Ratio [7]: 10
- Drug uptake (Brain [8]): 1.8 %ID
- Drug uptake (Blood [9]): 0.97 %ID
- Drug uptake (Blood [10]): 0.64 %ID
- Drug uptake (Brain [11]): 0.23 %ID
- Drug uptake (Brain [12]): 0.72 %ID
- Ratio (Brain [13]): 2.5
- Drug uptake (Blood [14]): 0.02 %ID
- Drug uptake (Brain [15]): 0.07 %ID
- Drug uptake (Brain [16]): 0.9 %ID
- Ratio (Brain [17]): 1.3
SMILES: COc1cc2c(cc1OC)CN(CCc1ccc(NC(=O)c3cccc4c(=O)c5cccc(O[11CH3])c5[nH]c34)cc1)CC2
